# RGS4 act: RGS4 potentiation or activation; HEK293 M3R/inducible RGS4, carbachol calcium flux Fluo4; stronger effect = lower value; B-score at 10 µM; 0.92% of 310,000 active; AID 463111;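 active = B-score of the integrated calcium signal more than 4 SD below the library mean, with starting fluorescence not abnormally high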;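 also: negative B-score means reduced calcium response which marks RGS4 activation or potentiation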
#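 Detection: kinetic calcium fluorescence imaging with Fluo4-AM dye, 2 µM / Material: HEK293 cells with stable M3R and inducible RGS4 / Schedule: recording 10 s baseline at 1 Hz, 100 s post-agonist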
# RGS4 inh: human RGS4 inhibition; P49798; HEK293 M3R/RGS4 inducible, Fluo-4 calcium flux; stronger effect = higher value; triggered by carbachol at its EC20; B-score at 10 µM; 0.45% of 310,000 active;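 active = B-score, a plate-corrected calcium signal, over three deviations above library mean, with baseline fluorescence within five deviations of library mean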;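 also: RGS4 expression induced by doxycycline in cells with stable M3 receptor; B-score is computed from the integrated fluorescence ratio over baseline after carbachol; higher B-score means a larger calcium signal and so more RGS4 inhibition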
# Target sequence (P49798 whole entry, looked up): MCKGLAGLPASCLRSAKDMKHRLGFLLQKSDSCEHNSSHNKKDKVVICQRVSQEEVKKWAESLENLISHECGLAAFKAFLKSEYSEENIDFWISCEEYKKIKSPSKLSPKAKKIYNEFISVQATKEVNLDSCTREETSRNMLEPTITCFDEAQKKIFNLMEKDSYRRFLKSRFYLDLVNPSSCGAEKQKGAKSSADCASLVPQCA
# MrgX1 agonist: activates human MrgX1 receptor signaling. Q96LB2. MrgX1-HEK293 cells, Fluo-4 calcium fluorescence, agonist mode; stronger effect = higher value. B-score at 10 µM. 0.44% of 310,000 active. AID 588627;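 active = calcium response B-score plate-corrected fluorescence ratio at least 3 library SD, with starting fluorescence B-score inside 5 SD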
# Target sequence (Q96LB2 whole entry, looked up): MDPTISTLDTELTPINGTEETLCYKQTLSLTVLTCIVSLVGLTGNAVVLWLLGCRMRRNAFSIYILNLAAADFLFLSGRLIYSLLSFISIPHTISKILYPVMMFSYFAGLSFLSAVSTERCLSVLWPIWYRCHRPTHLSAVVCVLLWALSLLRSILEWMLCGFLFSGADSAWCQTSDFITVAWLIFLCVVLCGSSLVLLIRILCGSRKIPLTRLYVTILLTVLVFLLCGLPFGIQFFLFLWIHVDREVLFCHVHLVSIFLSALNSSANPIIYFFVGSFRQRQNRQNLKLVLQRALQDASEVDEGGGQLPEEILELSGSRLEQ
#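 Test system: HEK293 cells stably expressing human MrgX1 receptor; amount: 15,000 cells per well; doses: compound delivered in addition one of three; times: overnight plating before 1 h dye loading; detection: Fluo-4 NW calcium-flux fluorescence, kinetic read; read-out basis: B-scored fluorescence response ratio; controls: positive and negative controls per plate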
# MrgX1 allo act: human MrgX1 positive allosteric modulation, primary screen | 0.63% of 310,000 active | B-score at 10 µM | MrgX1-HEK293, Fluo-4 calcium flux, FDSS; stronger effect = higher value;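 active = plate-corrected calcium response at least 3 library SD above typical, normal starting fluorescence, not activating the receptor alone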;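 also: compound read alongside a low EC10 to EC30 dose of BAM8-22 agonist; peak minus trough fluorescence over baseline measured at the second addition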
# MrgX1 antag: antagonists of human MrgX1 receptor. Q96LB2. 1.3% of 310,000 active. B-score at 10 µM. MRGX1-HEK293 calcium flux, Fluo-4, BAM8-22 antagonism; stronger effect = lower value;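 active = calcium-response B-score plate-corrected more than 3 library SD below zero, starting fluorescence within 5 deviations, no agonist response on first addition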;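 also: peak minus trough fluorescence over baseline after final BAM8-22 challenge near maximal dose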
# MrgX1 allo conf: reconfirmed allosteric activator of human MrgX1 receptor; shares compounds with MrgX1 allo act; MrgX1-HEK293, Fluo-4 calcium fluorescence, FDSS; activation (ratio percentage), % at 10 µM; 13% of 1,200 active; AID 602413;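 active = ratio at least 3 SD above the weak peptide control, stable starting fluorescence, no direct agonism earlier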;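 also: compound followed by low BAM8-22 agonist challenge near EC20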
# HEK293 Ca flux: counter-screen for MrgX1 antagonists: effect in parental HEK293 cells; shares compounds with MrgX1 antag; Fluo-4 calcium fluorescence, FDSS; fluorescence ratio F(max-min)/F0 at 10 µM; 2% of 4,000 active; AID 624111;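 active = duplicate-averaged calcium fluorescence ratio at least three times the standard deviation of buffer wells, a nonspecific response in parental cells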
# HEK293 Ca counter: activity in parental HEK293 cells without MrgX1 | parental HEK293 calcium flux, Fluo-4 fluorescence ratio; stronger effect = higher value | 0.4% of 4,000 active | shares compounds with MrgX1 antag | fluorescence ratio F(max-min)/F0 at 10 µM;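 active = calcium fluorescence ratio, averaged over duplicates, at least 3 SD of the buffer-well ratio, meaning a nonspecific response in receptor-free cells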;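 also: untransfected parental HEK293 lacking MrgX1 used as counterscreen for MrgX1 allosteric activators; fluorescence change taken during the second addition on a kinetic imager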
# HEK293 Ca cntr2: activity in parental HEK293 cells lacking MrgX1 receptor; Fluo-4 calcium fluorescence (FDSS); stronger effect = higher value; 8.7% of 4,000 active; fluorescence ratio F(max-min)/F0 at 10 µM; shares compounds with MrgX1 antag;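 active = calcium fluorescence ratio at least three times the spread of buffer wells, meaning a non-specific response in parental cells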
# Numbers without * were called inactive; i = inactive; nt = no result shown. Most compounds without a hit are left out; they make up all but 3.5% or so of the library.
SMILES,RGS4 act,RGS4 inh,MrgX1 agonist,MrgX1 allo act,MrgX1 antag,MrgX1 allo conf,HEK293 Ca flux,HEK293 Ca counter,HEK293 Ca cntr2
O=C(COC(=O)c1cc(=O)[nH]c2ccccc12)NC1CCCCCCC1,i,i,i,9.7*,i,i,i,i,i
COc1ccc(N/C(C)=C/C(=O)c2ccccc2)cc1,i,i,i,i,i,nt,nt,nt,nt
Cc1c(CCCN)c2ccccc2n1Cc1ccccc1,i,i,i,i,i,nt,nt,nt,nt
O=C(COC(=O)/C=C/C(=O)OCC(=O)Nc1ccccc1F)Nc1ccccc1F,i,i,i,i,i,nt,nt,nt,nt
CCOc1ccccc1N1CCN(C(=O)Nc2cccc(Cl)c2)CC1,i,i,i,11*,i,i,i,i,i
COc1ccc(CCC(=O)Nc2ccc3c(c2)OCO3)cc1,i,i,i,i,i,nt,nt,nt,nt
CCCCCNc1nc(-c2ccccc2)nc(-n2ccnc2)n1,i,i,i,7.5*,i,i,i,i,i
Cc1nc2ccc3nc(NC(=O)C4COc5ccccc5O4)sc3c2s1 (stereo not given),i,i,i,8.1*,i,7.8%*,i,i,i
CC(=O)Cc1nsc(NC(=O)c2ccc(-c3ccccc3Cl)o2)n1,i,i,i,26*,i,i,i,i,i
C/C(=C\c1ccccc1)CN1CCN(C(C)C)C(CCO)C1 (stereo not given),i,i,i,i,i,nt,nt,nt,nt
CC(C)(CN1CCN(Cc2ccccc2)CC1)NS(=O)(=O)c1ccc(Cl)cc1,i,i,i,i,i,nt,nt,nt,nt
Cc1nc(Nc2ccccc2F)c2oc3ccccc3c2n1,i,i,i,7*,i,i,i,i,i
CCOC(=O)Cc1csc(NC(=O)COc2ccccc2OC)n1,i,i,i,12*,i,i,i,i,i
O=C1C(=O)N(CCN2CCOCC2)C(c2ccncc2)/C1=C(/O)c1ccc2c(c1)OCO2 (stereo not given),i,i,i,7.7*,i,i,i,i,i
COc1ccccc1-n1cnnc1SCc1csc(-c2ccccc2)n1,nt,nt,i,i,i,nt,nt,nt,nt
COc1ccc(NCC(=O)Nc2ccc(Br)cc2F)c(OC)c1,i,i,i,9.2*,i,i,i,i,i
CCC(=O)N1c2ccc(S(=O)(=O)NCCc3ccccc3)cc2CC1C (stereo not given),i,i,i,i,i,nt,nt,nt,nt
O=C(COC(=O)C1CC(=O)N(Cc2ccccc2)C1)Nc1ccc(Cl)cc1F (stereo not given),i,i,i,i,i,nt,nt,nt,nt
COc1cccc(C(=O)NCCn2ccc3ccccc32)c1,i,i,i,8.8*,i,i,i,i,i
CCCCNc1c(N)n(CCC)c(=O)[nH]c1=O,i,i,i,i,i,nt,nt,nt,nt
Cc1nnc(NC(=O)c2ccc(S(=O)(=O)N3CCOCC3)cc2)s1,i,i,i,9.8*,i,i,i,i,i
CCOC(=O)c1c(S(=O)(=O)Nc2ccc(F)cc2Cl)c(C)n(C)c1C,i,i,i,i,i,nt,nt,nt,nt
OCCn1c(-c2ccc3c(c2)OCO3)csc1=Nc1ccccc1,i,i,i,12*,i,i,i,i,i
N=c1sccn1CC(=O)N1N=C(c2ccc(Cl)cc2)CC1c1ccco1 (stereo not given),i,i,i,21*,i,i,i,i,i

# Compound activity deposited in PubChem BioAssay by Johns Hopkins Ion Channel Center.
